Converted amounts (≈) assume the structure as drawn.

Holding throughout (assay type): functional
Experiment [1] can be described thus: (§1) Cytotoxicity against mouse 26-L5 cells by MTT assay. To be noted: read-out: ED50 (the source's name). In a few lines: (§2)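 MTT viability read-out, run by a previously described method. Cells were highly liver-metastatic murine colon 26-L5 carcinoma and human HT-1080 fibrosarcoma.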
The next experiment concerns HT-1080. Nature of the experiment: Cytotoxicity against human HT1080 cells by MTT assay. To be noted: for EC50: read-out: ED50 (the source's name). In a few lines: as §2
The species entered for the next experiment is Mus musculus. The description is as §1. The method, boiled down:
as §2

On to `COc1ccc(-c2oc3cc(O)cc(O)c3c(=O)c2OC)cc1` [ERMANIN], for which the EC50 (in experiment [1]; in the experiment on HT-1080) was below 8 µg/mL each time.

Consider `C=C(C)C1Cc2cc(/C=C/C(=O)O)cc(CC=C(C)C)c2O1` (configuration not stated), for which the Activity entry in the experiment listed under Mus musculus and in the experiment with HT-1080 was “Not toxic” throughout.

As to `COc1cc([C@@H]2c3c(oc4cc(C(C)=O)c(O)cc34)C(=O)C[C@H]2COC(C)=O)ccc1O` [PROPOLIS-BENZOFURAN B], the values for the EC50 (in experiment [1]; in the experiment on HT-1080) were 13.7 µg/mL (≈ 31.2 µM) and 43.2 µg/mL (≈ 98.5 µM), respectively.

Take `COc1ccc(-c2oc3cc(O)c(OC)c(O)c3c(=O)c2O)cc1` [BETULETOL]: the EC50 (in experiment [1]; in the experiment with HT-1080) was below 8 µg/mL in each case.

Regarding `COc1ccc(-c2oc3cc(O)cc(O)c3c(=O)c2O)cc1` [KAEMPFERIDE], the EC50 (in experiment [1]; in the experiment on HT-1080) was below 8 µg/mL in each case.

As for `COc1cc([C@@H]2OC=C(c3cc4cc(O)c(C(C)=O)cc4o3)C[C@H]2COC(C)=O)ccc1O` [PROPOLIS-BENZOFURAN A], the EC50 in experiment [1] worked out at 12.4 µg/mL (≈ 27.4 µM); in the experiment on HT-1080, 13.9 µg/mL (≈ 30.7 µM).
